This passage reports Activity, inhibition and viability results from ChEMBL document CHEMBL3124918, “Optimization of peptides that target human thymidylate synthase to inhibit ovarian cancer cell growth” (2014).

Calls of active or inactive are those of the source. The calls are words filed in the database; no cut-off is given here. Non-standard residues stand in square brackets, D forms with d. Residues, ends and D or L forms follow the SMILES beside them.

In assay [1] the test system is 2008. As to the kind of experiment: Upregulation of thymidylate synthase total protein level in human 2008 cells at 5 uM after 48 hrs by Western blotting analysis. Format: functional, cell-based.
A short description of assay [2]: Upregulation of thymidylate synthase total protein level in 13-fold cisplatin-resistant human C13 cells at 5 uM after 48 hrs by Western blotting analysis. Format: functional, cell-based.
The target in assay [3] is Thymidylate synthase (Homo sapiens) (UniProt P04818). The assay is described as follows: Inhibition of human thymidylate synthase using dUMP as substrate at 75 uM after 1 hr by UV-vis spectrophotometric analysis in presence of mTHF relative to control. The method, boiled down:
(§1)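 Purified hTS, concentration by UV-vis (ε280 = 89 000 M−1 cm−1), preincubated 1 h with peptide in phosphate buffer pH 6.9 at 25 °C. Reaction in 50 mM TES pH 7.4 with 25 mM MgCl2, 6.5 mM HCHO, 1 mM EDTA, 75 mM βME, 0.6 mM dUMP, 0.15 mM mTHF. A340 followed 3 min. I% versus enzyme-alone control, mean ± SEM, n = 3.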

For assay [4], the system named is 2008. As to the kind of experiment: Cytotoxicity against human 2008 cells assessed as cell survival at 10 uM after 72 hrs by crystal violet staining-based spectrophotometric analysis relative to control. Particulars: Homo sapiens, 2008, 72 h, read-out: Survival.
The next assay concerns A2780. The assay is described as follows: Cytotoxicity against human A2780 cells assessed as cell survival at 10 uM after 72 hrs by crystal violet staining-based spectrophotometric analysis relative to control. Particulars: A2780, 72 h, read-out: Survival.
Assay [5] in a line: Cytotoxicity against 13-fold cisplatin-resistant human C13 cells cell survival at 10 uM after 72 hrs by crystal violet staining-based spectrophotometric analysis relative to control. Particulars: C13, 72 h, read-out: Survival.
The nature of assay [6]: Cytotoxicity against 10-fold cisplatin-resistant human A2780C/P cells cell survival at 10 uM after 72 hrs by crystal violet staining-based spectrophotometric analysis relative to control. Particulars: A2780cisR, read-out: Survival.
For assay [7], the target named is Thymidylate synthase (Homo sapiens) (UniProt P04818). As to the kind of experiment: Inhibition of human thymidylate synthase using dUMP as substrate at 50 uM after 1 hr by UV-vis spectrophotometric analysis in presence of mTHF relative to control. In outline: as §1
Chain of Thymidylate synthase (Homo sapiens) (P04818 2-313 limits assumed): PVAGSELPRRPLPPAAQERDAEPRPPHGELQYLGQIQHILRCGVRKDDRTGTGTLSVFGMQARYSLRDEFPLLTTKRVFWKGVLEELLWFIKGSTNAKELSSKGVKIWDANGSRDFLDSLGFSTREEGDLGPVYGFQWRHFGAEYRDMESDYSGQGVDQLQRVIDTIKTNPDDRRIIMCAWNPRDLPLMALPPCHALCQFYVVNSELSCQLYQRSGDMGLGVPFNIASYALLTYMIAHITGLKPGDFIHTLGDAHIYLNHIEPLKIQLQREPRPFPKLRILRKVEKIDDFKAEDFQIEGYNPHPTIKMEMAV

For the compound `O=c1[nH]cc(F)c(=O)[nH]1`, the result (with 2008 [1]; in assay [2]) was Active. In the case of `CC(C)C[C@H](N)C(=O)N[C@@H](CO)C(=O)N[C@@H](CS)C(=O)N[C@@H](CCC(N)=O)C(=O)O` (H-LSCQ-OH), the inhibition in assay [3] was 59%.

In the case of `CC(C)C[C@H](NC(=O)[C@@H](CCC(N)=O)NC(=O)[C@H](CS)NC(=O)[C@H](CO)NC(=O)[C@@H](N)CC(C)C)C(=O)N[C@@H](Cc1ccc(O)cc1)C(=O)N[C@@H](CCC(N)=O)C(=O)N[C@@H](CCCNC(=N)N)C(=O)O` (H-LSC[dQ]LYQR-OH), the viability at 10 µM with 2008 [4] was below 50%; in the assay on A2780, below 50%; in assay [5], 25%; in assay [6] it was 25%. As for H-CQLYQ-OH, the inhibition in assay [3] worked out at 52%. Take H-LSCQLYAR-OH: in assay [7], the inhibition is 60%.

For H-LSCQLYQ-OH, the inhibition in assay [3] was 56%. Take H-SCQLYQR-OH: in assay [7], the inhibition came out at 54%.
